Results on 3 compounds are retold here after ChEMBL document CHEMBL4321820, “Identification and Optimization of Mechanism-Based Fluoroallylamine Inhibitors of Lysyl Oxidase-like 2/3” (J Med Chem, 2019).

For data set [1], the target named is T1, Lysyl oxidase homolog 2 (Homo sapiens, UniProt Q9Y4K0).
T1 sequence (Q9Y4K0 whole entry): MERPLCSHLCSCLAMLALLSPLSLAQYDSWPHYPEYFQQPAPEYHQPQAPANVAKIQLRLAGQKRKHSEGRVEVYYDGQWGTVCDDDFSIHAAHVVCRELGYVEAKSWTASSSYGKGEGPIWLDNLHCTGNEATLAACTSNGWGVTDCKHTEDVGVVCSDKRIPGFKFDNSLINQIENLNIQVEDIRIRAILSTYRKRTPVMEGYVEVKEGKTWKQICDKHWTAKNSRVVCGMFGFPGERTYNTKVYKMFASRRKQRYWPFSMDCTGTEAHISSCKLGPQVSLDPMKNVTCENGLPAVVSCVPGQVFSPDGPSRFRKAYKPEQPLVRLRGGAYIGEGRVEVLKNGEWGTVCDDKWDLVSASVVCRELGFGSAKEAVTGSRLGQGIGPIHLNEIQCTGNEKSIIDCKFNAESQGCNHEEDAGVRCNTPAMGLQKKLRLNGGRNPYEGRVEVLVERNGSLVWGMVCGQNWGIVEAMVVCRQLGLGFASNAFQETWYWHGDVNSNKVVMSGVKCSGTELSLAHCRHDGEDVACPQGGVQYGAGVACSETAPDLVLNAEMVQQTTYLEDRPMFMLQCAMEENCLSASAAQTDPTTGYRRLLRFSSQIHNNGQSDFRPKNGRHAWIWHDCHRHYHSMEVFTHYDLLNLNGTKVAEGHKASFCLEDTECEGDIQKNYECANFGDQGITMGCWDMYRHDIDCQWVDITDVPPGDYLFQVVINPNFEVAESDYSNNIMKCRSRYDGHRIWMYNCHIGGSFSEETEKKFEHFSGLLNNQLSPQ
Nature of the data set: Inhibition of recombinant human C-terminal His-tagged […] (1-774 residues) expressed in mouse myeloma cells using putrescine as substrate preincubated with enzyme for 30 mins followed by substrate addition and measured every 2.5 mins for 30 mins by Amplex-Red oxidation assay. The gist of the method: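 LOXL2 enzyme preincubated with compound for 30 min at 37 °C, then Amplex Red (120 µM) / HRP (1.5 U/mL) mix containing 5 mM putrescine added. Buffer: 1.2 M urea, 50 mM sodium borate, pH 8.2. H2O2 fluorescence (ex 565/em 590) read every 2.5 min for 30 min at 37 °C; BAPN 100 µM as positive control; n≥2.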

Data set [2] addresses T2, Protein-lysine 6-oxidase (Bos taurus, UniProt P33072).
T2 sequence (P33072 whole entry): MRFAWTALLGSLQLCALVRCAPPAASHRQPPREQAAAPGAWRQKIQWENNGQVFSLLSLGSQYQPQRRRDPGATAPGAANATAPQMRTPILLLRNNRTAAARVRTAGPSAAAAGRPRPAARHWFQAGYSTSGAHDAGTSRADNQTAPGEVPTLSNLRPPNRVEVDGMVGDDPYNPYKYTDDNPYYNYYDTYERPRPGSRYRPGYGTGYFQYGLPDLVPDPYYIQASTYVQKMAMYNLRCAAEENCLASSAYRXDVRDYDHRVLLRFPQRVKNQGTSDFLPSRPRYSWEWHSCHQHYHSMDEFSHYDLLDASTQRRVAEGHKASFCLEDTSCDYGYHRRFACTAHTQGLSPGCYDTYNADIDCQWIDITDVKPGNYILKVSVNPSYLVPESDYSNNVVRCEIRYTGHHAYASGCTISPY
Nature of the data set: Inhibition of LOX in bovine aorta using putrescine as substrate preincubated with enzyme for 30 mins followed by substrate addition and measured every 2.5 mins for 30 mins by Amplex-Red oxidation assay. In kind it is tissue-based. A digest of the protocol:
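LOX extracted from calf aorta after PBS washing with 4 M urea/50 mM borate pH 8.2, concentrated on 10 kDa filters into 1.2 M urea/borate with protease inhibitors. Preincubated 30 min at 37 °C with compound, then Amplex Red/HRP with 10 mM putrescine; fluorescence read every 2.5 min for 30 min.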

Data set [3] concerns the target T3, Amine oxidase [copper-containing] 3 (Homo sapiens, UniProt Q16853).
T3 sequence (Q16853 whole entry): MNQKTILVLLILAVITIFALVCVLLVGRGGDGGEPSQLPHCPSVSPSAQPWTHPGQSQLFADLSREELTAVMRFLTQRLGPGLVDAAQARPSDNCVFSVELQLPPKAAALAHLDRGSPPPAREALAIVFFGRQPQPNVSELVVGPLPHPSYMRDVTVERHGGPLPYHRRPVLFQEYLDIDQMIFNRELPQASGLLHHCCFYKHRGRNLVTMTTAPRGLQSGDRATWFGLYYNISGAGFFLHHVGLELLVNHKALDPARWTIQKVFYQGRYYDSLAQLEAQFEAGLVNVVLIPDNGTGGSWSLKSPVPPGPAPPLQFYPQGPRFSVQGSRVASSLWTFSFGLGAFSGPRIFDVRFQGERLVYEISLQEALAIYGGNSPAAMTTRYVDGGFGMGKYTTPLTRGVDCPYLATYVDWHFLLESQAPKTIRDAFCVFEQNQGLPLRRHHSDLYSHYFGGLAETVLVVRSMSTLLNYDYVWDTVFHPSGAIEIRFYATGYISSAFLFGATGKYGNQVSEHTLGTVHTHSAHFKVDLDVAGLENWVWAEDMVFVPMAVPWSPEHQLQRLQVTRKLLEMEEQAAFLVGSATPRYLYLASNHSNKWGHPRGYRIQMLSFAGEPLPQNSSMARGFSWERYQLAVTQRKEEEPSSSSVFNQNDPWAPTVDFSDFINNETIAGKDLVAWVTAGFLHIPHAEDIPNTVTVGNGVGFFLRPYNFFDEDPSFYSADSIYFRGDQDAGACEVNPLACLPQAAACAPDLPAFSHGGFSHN
Nature of the data set: Substrate activity at recombinant human SSAO assessed as compound oxidation by measuring oxidative turnover at 30 uM measured for 40 mins by horseradish peroxidase-coupled amplex red reagent-based fluorometric assay relative to DMSO. In kind it is ADME. The gist of the method: (§1)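 Compound oxidation measured without substrate by peroxidase-coupled fluorometric read-out of resorufin formation over 40 min at 37 °C in HEPES buffer. Amplex Red 20 µM, HRP 4 U/ml, test compound at final 30 µM. Enzyme source was human recombinant SSAO or AOC4 from diluted dog serum. Benzylamine at 600 µM served as positive control. Signal is expressed relative to DMSO-only background, so a value near 1 means no turnover.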

Data set [4] in a line: Substrate activity at AOC4 in dog serum assessed as compound oxidation by measuring oxidative turnover at 30 uM measured for 40 mins by horseradish peroxidase-coupled amplex red reagent-based fluorometric assay relative to DMSO. In kind it is ADME, cell-free, Canis lupus familiaris. A digest of the protocol:
as §1

Molecules are shown by their SMILES.

Take `CCOC(=O)c1ccc2c(c1)c(-c1cccc(S(=O)(=O)N(C)C)c1)c(C)n2C/C(F)=C/CN.Cl`: the IC50 was 79.4 nM in data set [1] (read-out: pIC50 (converted)) and 6310 nM in data set [2] (read-out: pIC50 (converted)). Besides, the results for the “fold change (FC)” value in data set [3] and in data set [4] were 2.4 and 1, respectively.

`Cc1c(-c2cccc(S(=O)(=O)N(C)C)c2)c2cc(C(=O)O)ccc2n1C/C(F)=C/CN.Cl`: the IC50 in data set [1] (read-out: IC50) turned out to be 5 nM; in data set [2] (read-out: IC50), 1780 nM. Further, the “fold change (FC)” value in data set [3] and in data set [4] was 1 each time.

Consider `Cc1c(-c2cccc(S(=O)(=O)N(C)C)c2)c2ccccc2n1C/C(F)=C/CN.Cl`, for which the IC50 is 100 nM in data set [1] (read-out: pIC50 (converted)) and 2000 nM in data set [2] (read-out: pIC50 (converted)). For the same compound, the “fold change (FC)” value in data set [3] is given as 1.4; in data set [4] it was more than 4.
